Consider 26 compounds from ChEMBL document CHEMBL1140690, “5-((4-Aminopiperidin-1-yl)methyl)pyrrolotriazine dual inhibitors of EGFR and HER2 protein tyrosine kinases” (Bioorg Med Chem Lett, 2007).

The term IC50 denotes the midpoint of a concentration-inhibition curve. As usually defined, the inhibition in vivo is the drop in the measured response relative to a control, in per cent. As usually defined, the AUC(0-t) is exposure summed from dosing to a finite time, without extrapolation to infinity. Read a high AUC(0-t) as more exposure.

The test system of series [1] is HT-29. Put plainly: Antiproliferative activity against human HT29 cells. It counts as functional, cell-based. In a few lines: (§1)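 HT29 (colon carcinoma) and A2780 (ovarian carcinoma) lines, stated not to rely on EGFR or HER2 signalling, serve as counter-screen lines; proliferation IC50 reported.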
Series [2] concerns Liver. Put plainly: Metabolic stability in mouse liver microsomes at 3 uM after 10 mins in presence of NADPH. It counts as ADME, Microsome. In a few lines:
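Mouse liver microsomes with NADPH; compound at 3 µM, incubated 10 min; metabolic rate expressed as nmol/min/mg protein.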

Series [3] concerns the target Epidermal growth factor receptor (Homo sapiens, UniProt P00533). Put plainly: Inhibition of human recombinant EGFR expressed in insect Sf9 cells.
Series [4] concerns GEO. Put plainly: Antitumor activity against human GEO cells xenografted in athymic mouse at 180 mg/kg, sc QD after 10 days. It counts as functional, organism-based. The arrangement: dose 180 mg/kg.
The test system of series [5] is NCI-N87. Put plainly: Antiproliferative activity against human N87 cells.
Series [6] concerns NCI-N87. Put plainly: Antitumor activity against human N87 cells xenografted in athymic mouse at 180 mg/kg, po QD after 21 days. The following applies: 504 h; for minimal effective dose at 180 mg/kg: read-out: MED. On the technique in general: In xenograft studies the graft and the host belong to different species.
Series [7] deals with Receptor tyrosine-protein kinase erbB-2 (Homo sapiens, UniProt P04626). Put plainly: Inhibition of human recombinant HER2 expressed in insect Sf9 cells.
Series [8] can be described thus: Drug level in BALB/c mouse plasma at 50 mg/kg, po after 4 hrs. It counts as ADME, organism-based. The arrangement: dose 50 mg/kg, route oral. In a few lines: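 Single oral 50 mg/kg dose in Tween 80/PEG400/water (10/40/50, v/v/v) to three male Balb/C mice; plasma concentration at 4 h averaged, AUC0–4h also derived.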
The nature of series [9]: AUC (0 to 4 hrs) in BALB/c mouse at 50 mg/kg, po after 4 hrs. It is filed as ADME, organism-based. The arrangement: time < 4 hr, dose 50 mg/kg, route oral. Particulars: plasma.
The test system of series [10] is A2780. Put plainly: Antiproliferative activity against human A2780 cells. It is filed as functional, cell-based. In a few lines: as §1
Series [11] in a line: Inhibition of PKA. Further details: species or system Homo sapiens. In a few lines: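 Kinase panel IC50s, each reported as the mean of at least three determinations.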
Series [12] concerns HT29. Put plainly: Antiproliferative activity against human HT29 cells.
Series [13] deals with NCI-N87. Put plainly: Antitumor activity against human N87 cells xenografted in athymic mouse at 240 mg/kg, sc QD after 21 days. It is filed as functional. Particulars: 504 h.
A short description of series [14]: Antitumor activity against human GEO cells xenografted in athymic mouse at 135 mg/kg, sc BID after 14 days. It is filed as functional. The following applies: 336 h, route subcutaneous.

Calls of active or inactive are those of the source. No cut-off for these calls is given here.

Sequence of Receptor tyrosine-protein kinase erbB-2 (P04626 whole entry): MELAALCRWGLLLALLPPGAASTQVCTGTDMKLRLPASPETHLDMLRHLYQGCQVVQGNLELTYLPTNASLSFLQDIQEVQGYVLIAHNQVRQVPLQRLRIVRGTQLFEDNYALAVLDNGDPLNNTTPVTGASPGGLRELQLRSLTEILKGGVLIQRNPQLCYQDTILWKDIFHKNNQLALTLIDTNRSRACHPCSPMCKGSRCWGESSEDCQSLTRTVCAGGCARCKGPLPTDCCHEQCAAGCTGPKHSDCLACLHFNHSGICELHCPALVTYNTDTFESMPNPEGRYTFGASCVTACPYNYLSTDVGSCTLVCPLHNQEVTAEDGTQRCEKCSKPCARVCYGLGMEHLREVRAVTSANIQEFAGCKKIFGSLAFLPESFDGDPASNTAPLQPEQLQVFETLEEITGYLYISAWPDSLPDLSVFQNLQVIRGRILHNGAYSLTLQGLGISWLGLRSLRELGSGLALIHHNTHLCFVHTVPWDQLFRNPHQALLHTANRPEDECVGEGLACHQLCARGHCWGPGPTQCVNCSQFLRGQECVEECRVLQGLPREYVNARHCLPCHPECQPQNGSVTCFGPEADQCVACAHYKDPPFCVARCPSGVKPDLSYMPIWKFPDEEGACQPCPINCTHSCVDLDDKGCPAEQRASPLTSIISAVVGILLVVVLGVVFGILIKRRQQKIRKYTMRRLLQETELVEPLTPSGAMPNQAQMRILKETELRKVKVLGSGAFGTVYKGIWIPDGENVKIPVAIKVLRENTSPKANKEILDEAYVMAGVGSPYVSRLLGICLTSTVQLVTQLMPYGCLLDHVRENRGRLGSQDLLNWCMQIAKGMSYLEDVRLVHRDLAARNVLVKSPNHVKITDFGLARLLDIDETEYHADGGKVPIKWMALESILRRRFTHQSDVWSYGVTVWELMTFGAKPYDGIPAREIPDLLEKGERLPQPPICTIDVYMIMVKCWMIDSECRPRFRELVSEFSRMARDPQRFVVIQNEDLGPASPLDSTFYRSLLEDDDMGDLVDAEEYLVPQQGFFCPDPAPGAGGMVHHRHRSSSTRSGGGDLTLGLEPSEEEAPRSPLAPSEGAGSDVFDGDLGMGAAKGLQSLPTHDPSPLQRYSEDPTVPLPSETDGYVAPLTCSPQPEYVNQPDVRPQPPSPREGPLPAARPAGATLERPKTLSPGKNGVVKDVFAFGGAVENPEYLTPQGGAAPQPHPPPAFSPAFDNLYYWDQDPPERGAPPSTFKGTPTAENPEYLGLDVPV
Sequence of Epidermal growth factor receptor (P00533 whole entry): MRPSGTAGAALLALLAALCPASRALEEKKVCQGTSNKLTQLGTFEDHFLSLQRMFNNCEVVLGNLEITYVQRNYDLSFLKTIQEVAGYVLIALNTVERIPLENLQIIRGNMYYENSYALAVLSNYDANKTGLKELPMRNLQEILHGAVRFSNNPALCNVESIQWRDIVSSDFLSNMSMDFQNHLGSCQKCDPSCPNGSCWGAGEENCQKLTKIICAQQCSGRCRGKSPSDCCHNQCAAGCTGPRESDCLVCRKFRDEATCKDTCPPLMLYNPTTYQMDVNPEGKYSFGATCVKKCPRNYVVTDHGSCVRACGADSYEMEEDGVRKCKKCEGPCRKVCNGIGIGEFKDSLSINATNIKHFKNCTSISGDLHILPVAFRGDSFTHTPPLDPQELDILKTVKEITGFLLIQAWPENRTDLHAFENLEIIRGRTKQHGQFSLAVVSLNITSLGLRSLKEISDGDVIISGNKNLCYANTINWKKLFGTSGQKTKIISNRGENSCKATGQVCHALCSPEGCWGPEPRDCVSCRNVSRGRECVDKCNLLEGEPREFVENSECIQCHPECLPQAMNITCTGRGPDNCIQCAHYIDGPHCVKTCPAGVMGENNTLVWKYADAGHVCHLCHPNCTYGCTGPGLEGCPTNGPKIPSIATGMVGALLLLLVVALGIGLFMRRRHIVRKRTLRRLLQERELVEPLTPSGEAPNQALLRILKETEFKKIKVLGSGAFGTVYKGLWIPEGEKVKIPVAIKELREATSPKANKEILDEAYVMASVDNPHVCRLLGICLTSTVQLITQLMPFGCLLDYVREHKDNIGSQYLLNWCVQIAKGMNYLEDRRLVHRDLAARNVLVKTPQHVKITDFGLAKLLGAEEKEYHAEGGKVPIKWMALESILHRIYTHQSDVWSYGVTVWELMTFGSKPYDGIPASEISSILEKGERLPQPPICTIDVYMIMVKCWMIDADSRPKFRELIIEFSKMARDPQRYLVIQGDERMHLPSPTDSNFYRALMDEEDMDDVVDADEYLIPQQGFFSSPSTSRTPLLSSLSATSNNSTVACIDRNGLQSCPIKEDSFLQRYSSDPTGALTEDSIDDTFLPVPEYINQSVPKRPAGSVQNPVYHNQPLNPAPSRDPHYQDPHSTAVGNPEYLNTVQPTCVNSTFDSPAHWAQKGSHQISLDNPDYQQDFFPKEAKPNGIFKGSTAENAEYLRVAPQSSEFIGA

As to `Cc1cncc(Cn2ncc3cc(Nc4ncnn5ccc(CN6CCC(N)CC6)c45)ccc32)c1`, the IC50 in series [1] was over 5000 nM; in series [3], 19 nM; in [5] it was 36 nM; in series [7], 13 nM; in series [10], over 5000 nM. Besides, the metabolic rate in series [2] turned out to be 0.06 nmol/min/mg. In [4], the outcome was inactive. The inhibition in vivo at 180 mg/kg in [6] was determined as 89%. Further, the minimal effective dose at 180 mg/kg in [6] came out at 120 mg/kg. The compound further had a concentration at 4 h in [8] of 1.3 µM. This compound showed an AUC(0-t) at 4 h in series [9] of 9.9 µM·h.

Turning to `NC1CCN(Cc2ccn3ncnc(Nc4ccc(OCc5cccc(F)c5)c(Cl)c4)c23)CC1`, the results for the IC50 in [3], in series [5] and in [7] were 38 nM, 83 nM and 32 nM, respectively.

Consider `NCC1CCN(Cc2ccn3ncnc(Nc4ccc5c(cnn5Cc5cccc(F)c5)c4)c23)CC1`, for which the IC50 in [1] came to 2900 nM; in series [3], 35 nM; in series [5], 140 nM; in [7], 38 nM; in series [10] it was 2900 nM.

For the compound `COc1cn2ncnc(Nc3ccc4c(cnn4Cc4cccc(F)c4)c3)c2c1CN1CCCNCC1`, the IC50 was 190 nM in [3], 3700 nM in [5] and 170 nM in series [7].

For the compound `NC1CCN(Cc2ccn3ncnc(Nc4ccc5c(cnn5Cc5ccccn5)c4)c23)CC1`, the IC50 was over 10000 nM in [1]; 47 nM in series [3]; 120 nM in series [5]; 35 nM in series [7]; over 10000 nM in series [10]. Also, the metabolic rate in series [2] came out at 0.01 nmol/min/mg. The compound further registered a concentration at 4 h in series [8] of 1.6 µM. In series [9], the AUC(0-t) at 4 h was found to be 3.6 µM·h.

`CS(=O)(=O)CCNC1CCN(Cc2ccn3ncnc(Nc4ccc5c(cnn5Cc5cccc(F)c5)c4)c23)CC1`: the figures for the IC50 in series [3], in series [5] and in series [7] were 200 nM, 700 nM and 190 nM, respectively.

On to `Fc1cccc(Cn2ncc3cc(Nc4ncnn5ccc(COC[C@@H]6CNCCO6)c45)ccc32)c1`, for which the values for the IC50 in [1] and in series [11] were 8700 nM and over 50000 nM, respectively.

Consider `Cc1cncc(COc2ccc(Nc3ncnn4ccc(CN5CCC(N)CC5)c34)cc2Cl)c1`, for which the IC50 was determined as 3500 nM in series [1], 180 nM in series [5], 60 nM in series [7] and 3500 nM in [10]. Besides, the metabolic rate in [2] came to 0 nmol/min/mg. Besides, the concentration at 4 h in series [8] was found to be 1.8 µM. Besides, in series [9], the AUC(0-t) at 4 h was 7.8 µM·h.

With `O=C(CO)NC1CCN(Cc2ccn3ncnc(Nc4ccc5c(cnn5Cc5cccc(F)c5)c4)c23)CC1`, the IC50 in series [1] is 9500 nM; in series [3], 110 nM; in series [5], 310 nM; in series [7], 120 nM; in series [10] it was 9500 nM.

In the case of `NC1CCN(Cc2ccn3ncnc(Nc4ccc5c(cnn5Cc5ccncc5)c4)c23)CC1`, the IC50 in [1] was over 5000 nM; in series [3] it was 530 nM; in series [5] it was 470 nM; in [7], 190 nM; in series [10], over 5000 nM.

For `COc1cn2ncnc(Nc3ccc4c(cnn4Cc4cccc(F)c4)c3)c2c1CN1CCC(N)CC1`, the IC50 in series [3] is 40 nM; in [5] it was 430 nM; in series [7] it was 43 nM.

Consider `N[C@H]1CCN(Cc2ccn3ncnc(Nc4ccc5c(cnn5Cc5cccc(F)c5)c4)c23)C1`, for which the IC50 worked out at 6500 nM in series [1]; 50 nM in [3]; 810 nM in [5]; 52 nM in [7]; 6500 nM in series [10].

For `Fc1cccc(COc2ccc(Nc3ncnn4ccc(CN5CCCNCC5)c34)cc2Cl)c1`, the IC50 in series [3] was 48 nM; in [5] it was 600 nM; in series [7], 41 nM.

For the compound `CNC1CCN(Cc2ccn3ncnc(Nc4ccc5c(cnn5Cc5cccc(F)c5)c4)c23)CC1`, the IC50 in series [1] was 7300 nM; in [3], 63 nM; in series [5], 78 nM; in series [7] it was 54 nM; in series [10], 7300 nM.

As for `CC(=O)NC1CCN(Cc2ccn3ncnc(Nc4ccc5c(cnn5Cc5cccc(F)c5)c4)c23)CC1`, the IC50 is over 10000 nM in [1]; 380 nM in [3]; over 10000 nM in series [12]; 290 nM in series [5]; 180 nM in series [7].

As to `CN(C)C1CCN(Cc2ccn3ncnc(Nc4ccc5c(cnn5Cc5cccc(F)c5)c4)c23)CC1`, the half-inhibitory concentration (IC50) in series [1] came out at 7600 nM; in [3], 100 nM; in [5] it was 450 nM; in [7], 110 nM; in series [10], 7600 nM.

For the compound `NC1CCN(Cc2ccn3ncnc(Nc4ccc(OCc5ccccn5)c(Cl)c4)c23)CC1`, the IC50 turned out to be 2000 nM in series [1]; 36 nM in series [3]; 58 nM in series [5]; 22 nM in series [7]; 2000 nM in series [10]. For the same compound, the metabolic rate in series [2] came to 0.04 nmol/min/mg. Moreover, the concentration at 4 h in [8] turned out to be 3.7 µM. Besides, the AUC(0-t) at 4 h in [9] worked out at 13 µM·h. The inhibition in vivo at 240 mg/kg in [13] (dose 240 mg/kg) came out at 110%. Besides, in series [13] (read-out: MED), the minimal effective dose stood at 120 mg/kg.

Regarding `OCCNC1CCN(Cc2ccn3ncnc(Nc4ccc5c(cnn5Cc5cccc(F)c5)c4)c23)CC1`, the IC50 in series [1] is 5400 nM; in series [5], 73 nM; in series [7], 31 nM; in series [10] it was 5400 nM.

Regarding `CC1(N)CCN(Cc2ccn3ncnc(Nc4ccc5c(cnn5Cc5cccc(F)c5)c4)c23)CC1`, the IC50 in series [1] is 6100 nM; in [3] it was 50 nM; in [12] it was 6100 nM; in series [5] it was 70 nM; in series [7], 43 nM.

As to `NC1CCN(Cc2ccn3ncnc(Nc4ccc5c(cnn5Cc5cccnc5)c4)c23)CC1`, the IC50 in series [1] is over 5000 nM; in [3] it was 190 nM; in series [5], 86 nM; in series [7] it was 34 nM; in series [10], over 5000 nM. Besides, the metabolic rate in [2] worked out at 0.01 nmol/min/mg. In series [8], this compound returned a concentration at 4 h of 4.5 µM. Besides, the AUC(0-t) at 4 h in [9] was found to be 22 µM·h.

For `Fc1cccc(Cn2ncc3cc(Nc4ncnn5ccc(CN6CCCNCC6)c45)ccc32)c1`, the inhibition in vivo at 135 mg/kg in series [14] (dose 135 mg/kg) was found to be 78%. For the same compound, the minimal effective dose in series [14] (read-out: MED) turned out to be 90 mg/kg. Besides, the IC50 worked out at 3600 nM in series [1], 110 nM in [5] and 3600 nM in series [10]. Moreover, the inhibition in vivo at 180 mg/kg in [6] stood at 121%. Besides, the minimal effective dose at 180 mg/kg in series [6] came to 90 mg/kg.

As to `NC1CCN(Cc2ccn3ncnc(Nc4ccc(OCc5cnccn5)c(Cl)c4)c23)CC1`, the IC50 in series [1] came out at 3500 nM; in [3] it was 32 nM; in series [5], 72 nM; in series [7] it was 26 nM; in [10], 3500 nM. Besides, in [2], the metabolic rate amounted to 0.12 nmol/min/mg. Besides, in [4], the result was inactive. For the same compound, the inhibition in vivo at 180 mg/kg in series [6] is 63%. The minimal effective dose at 180 mg/kg in [6] was 180 mg/kg. This compound had a concentration at 4 h in [8] of 6.3 µM. Besides, in [9], the AUC(0-t) at 4 h came to 21 µM·h.

Turning to `N[C@@H]1CCN(Cc2ccn3ncnc(Nc4ccc5c(cnn5Cc5cccc(F)c5)c4)c23)C1`, the IC50 in series [1] is 3900 nM; in series [3], 60 nM; in [5], 830 nM; in series [7], 70 nM; in series [10], 3900 nM.

Turning to `NC1CCN(Cc2ccn3ncnc(Nc4ccc(OCc5cccc[n+]5[O-])c(Cl)c4)c23)CC1`, the 50% inhibitory concentration (IC50) in [1] is over 5000 nM; in series [3], 70 nM; in series [5], 110 nM; in series [7] it was 18 nM; in series [10] it was over 5000 nM. In series [2], the metabolic rate was found to be 0 nmol/min/mg. Also, in series [4], the result was inactive. The compound further showed a concentration at 4 h in [8] of 3.9 µM. In series [9], this compound displayed an AUC(0-t) at 4 h of 15 µM·h.

Turning to `NC1CCN(Cc2ccn3ncnc(Nc4ccc(OCc5cccnc5)c(Cl)c4)c23)CC1`, the IC50 in series [1] stood at 2700 nM; in [3], 150 nM; in series [5] it was 230 nM; in [7] it was 36 nM; in series [10] it was 2700 nM. For the same compound, the concentration at 4 h in series [8] came to 7.5 µM. Moreover, the AUC(0-t) at 4 h in series [9] turned out to be 30 µM·h.

Regarding `Fc1cccc(Cn2ncc3cc(Nc4ncnn5ccc(CNC6CCNCC6)c45)ccc32)c1`, the IC50 was determined as 5000 nM in [1]; 110 nM in series [3]; 1150 nM in [5]; 76 nM in series [7]; 5000 nM in series [10].
